Data on 6 compounds can be found in ChEMBL document CHEMBL1154752, “Discovery of a new and efficient small molecule for neuronal differentiation from mesenchymal stem cell” (J Med Chem, 2009).

Data set [1] concerns Mesenchymal stem cell. Nature of the data set: Induction of neuronal differentiation in Fisher rat mesenchymal stem cells assessed as change in cell morphology at 20 uM after 2 days. Type of data set: functional, cell-based. The essentials: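 Bone marrow MSCs treated at 20 μM for 2 days. Morphology inspected by immunocytochemistry with anti-β-III tubulin and DAPI staining.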

Data set [2] has as its system Mesenchymal stem cell. In words: Induction of neuronal differentiation in Fisher rat mesenchymal stem cells assessed as increase in neuron specific enolase expression after 2 days. Type of data set: functional, cell-based. The essentials: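 Rat bone marrow MSCs treated over a time course. Neuron-specific enolase protein followed alongside β-III tubulin. More than three independent experiments.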

Data set [3] can be described thus: Induction of neuronal differentiation in Fisher rat mesenchymal stem cells at 20 uM after 2 days by Nissl staining. The class given is functional, Mesenchymal stem cell. In a few lines: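 Bone marrow MSCs held at 20 μM for 2 days, then Nissl stained. Differentiation estimated by counting cells. Each experiment repeated independently more than three times.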

In data set [4] the test system is Mesenchymal stem cell. In words: Induction of neuronal differentiation in Fisher rat mesenchymal stem cells assessed as induction of Chrna2 gene expression by DNA microarray. Type of data set: functional, cell-based.
Data set [5] has as its system PC-12. In words: Induction of neuronal differentiation in rat PC12 cells assessed as increase in beta-3 tubulin expression after 48 hrs. Type of data set: functional, cell-based.
In data set [6] the test system is PC-12. In words: Induction of neuronal differentiation in rat PC12 cells assessed as increase in neuron specific enolase expression after 48 hrs. Type of data set: functional, cell-based.
Data set [7] deals with Mesenchymal stem cell. Nature of the data set: Induction of neuronal differentiation in Fisher rat mesenchymal stem cells assessed as induction of cholinergic receptor gene expression after 2 days by quantitative PCR. The class given is functional, cell-based. The essentials: (§1)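 MSCs incubated at 10 and 20 μM for 2 days beside a DMSO control. mRNA levels measured by quantitative PCR, three independent runs.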

For data set [8], the system named is Mesenchymal stem cell. Nature of the data set: Induction of neuronal differentiation in Fisher rat mesenchymal stem cells assessed as induction of Chrm4 gene expression by DNA microarray. Type of data set: functional, cell-based.
In data set [9] the test system is Mesenchymal stem cell. Nature of the data set: Induction of neuronal differentiation in Fisher rat mesenchymal stem cells assessed as induction of Sizn1 gene expression after 2 days by quantitative PCR. Type of data set: functional, cell-based. The essentials:
as §1

Data set [10] has as its system Mesenchymal stem cell. Nature of the data set: Induction of astroglial differentiation in Fisher rat mesenchymal stem cells assessed as GFAP level at 20 uM after 2 days by Western blot. The class given is functional, cell-based. The essentials: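 Rat bone marrow MSCs exposed to 20 μM for 48 h. GFAP, the astroglial marker, detected by Western blot.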
Data set [11] relates to Mesenchymal stem cell. In words: Induction of neuronal differentiation in Fisher rat mesenchymal stem cells assessed as induction of potassium current at 20 uM after 2 days by patch clamp method. The class given is functional, cell-based. In a few lines: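 Rat MSCs treated at 20 μM for 2 days. Whole-cell patch clamp records membrane K+ current under voltage pulses from -30 to 90 mV.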

The subject of data set [12] is Mesenchymal stem cell. In words: Induction of neuronal differentiation in Fisher rat mesenchymal stem cells assessed as induction of Chrnb2 gene expression by DNA microarray. Type of data set: functional, cell-based.
Data set [13] concerns Mesenchymal stem cell. In words: Induction of neuronal differentiation in Fisher rat mesenchymal stem cells assessed as increase in beta-3 tubulin expression after 2 days. Type of data set: functional, cell-based. In a few lines: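 Rat bone marrow MSCs given 20 μM for 2 days, with 50 ng/mL NGF as comparator. β-III tubulin detected by Western blot and by immunocytochemistry with anti-β-III tubulin plus DAPI counterstain. More than three independent repeats.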

Data set [14] in a line: Toxicity in Fisher rat mesenchymal stem cells at 20 uM after 2 days. As to conditions: mesenchymal stem cell, 48 h. The class given is cell-based.
The subject of data set [15] is Mesenchymal stem cell. Nature of the data set: Induction of neuronal differentiation in Fisher rat mesenchymal stem cells assessed as induction of Fbxo2 gene expression after 2 days by quantitative PCR. Type of data set: functional, cell-based. The essentials: as §1
Data set [16] concerns Mesenchymal stem cell. In words: Induction of neuronal differentiation in Fisher rat mesenchymal stem cells assessed as change in acetylcholine-induced membrane potential at 20 uM after 2 days by FLIPR. Type of data set: functional, cell-based. In a few lines: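 Rat MSCs preincubated with 20 μM for 48 h. Membrane potential read with a FLIPR membrane potential dye kit after addition of 10 μM acetylcholine, with untreated cells as reference.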

Data set [17] relates to PC-12. In words: Induction of neurite outgrowth in rat PC12 cells after 48 hrs. The class given is functional, cell-based.

The structures appear in SMILES notation. The source made the active and inactive calls. The calls are words filed in the database; no cut-off is given here.

As to `O=C(NOC1CCCCO1)c1ccc2[nH]c(=O)c(CCCc3ccccc3)nc2c1` (configuration not stated), the outcome in the data set on Mesenchymal stem cell [1] was inactive.

On to `O=C(NO)c1ccc2nc(CCCc3ccccc3)c(=O)[nH]c2c1`, for which the outcome in the data set with Mesenchymal stem cell [1] was inactive.

Regarding `O=C(NO)c1ccc2[nH]c(=O)c(CCCc3ccccc3)nc2c1`, the Activity entry in the data set on Mesenchymal stem cell [2] is “Dose-dependent effect”; in [3] it was >95%; with Mesenchymal stem cell [7], “Dose-dependent effect”; with Mesenchymal stem cell [9], “Dose-dependent effect”; in the data set with Mesenchymal stem cell [13], “Dose-dependent effect”; in data set [14], “Non-toxic”. In the data set on Mesenchymal stem cell [15], the Activity result was “Dose-dependent effect”. Also, the outcome in the data set with Mesenchymal stem cell [4], in the data set with PC-12 [5], with PC-12 [6], in the data set on Mesenchymal stem cell [8], in the data set on Mesenchymal stem cell [1] and in the data set with Mesenchymal stem cell [11] was Active. Further, the result in the data set with Mesenchymal stem cell [12], in the data set with Mesenchymal stem cell [16] and in the data set on PC-12 [17] was Active. Also, the result in the data set with Mesenchymal stem cell [10] was inactive.

Take `COC(=O)c1ccc2[nH]c(=O)c(CCCc3ccccc3)nc2c1`: in the data set with Mesenchymal stem cell [1], the outcome was inactive.

As to `COC(=O)c1ccc2nc(CCCc3ccccc3)c(=O)[nH]c2c1`, the result in the data set on Mesenchymal stem cell [1] was inactive.

Turning to `O=C(NOC1CCCCO1)c1ccc2nc(CCCc3ccccc3)c(=O)[nH]c2c1` (configuration not stated), the outcome in the data set on Mesenchymal stem cell [1] was inactive.
